Key:
[1] = target: Histamine H1 receptor (Cavia porcellus) (UniProt P31389); experiment: Antagonist activity at histamine H1 receptor in guinea pig ileum assessed as inhibition of histamine-induced smooth muscle contraction at 0.2 mg/mL after 3 mins (reference value: 3.37 +/- 1.05 g); type: tissue-based
[2] = target: Histamine H1 receptor (Cavia porcellus) (UniProt P31389); experiment: Antagonist activity at histamine H1 receptor in guinea pig ileum assessed as inhibition of histamine-induced smooth muscle spasm at 0.2 mg/mL after 3 mins (reference value: 1.27 +/- 5.65%); type: tissue-based; parameters: scale not given: the % may be the effect or the level left
Cavia porcellus [3] = experiment: Antiasthamatic activity in histamine-induced guinea pig asthma model assessed as prolongation of asthmogenic latent period at 0.01 mg/kg, ig pretreated for 60 mins prior to histamine-challenge (reference value: 127.10 +/- 40.46 seconds); type: functional; settings: route intragastric
Mus musculus [4] = experiment: Toxicity in mouse assessed as salivation at 0.05 to 0.2 mg/kg measured for 7 days; type: organism-based; parameters: dose 0.05-0.2 mg/kg; settings: in vivo, 168 h
Procedure, shortened: (§1)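 Groups of 10 received saline 10 mL/kg, desloratadine 1 mg/kg, or compound at a low dose (0.05 mg/kg) or high dose (0.2 mg/kg), all at a dosing volume of 10 mL/kg. Over the following seven days, mental state, body activity and abnormal signs were observed: sleep, excitement, irritability, convulsion, salivation and muscle tremor.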

Mus musculus [5] = experiment: Toxicity in mouse assessed as change in mental state at 0.05 to 0.2 mg/kg measured for 7 days; type: organism-based; parameters: dose 0.05-0.2 mg/kg; settings: in vivo, 168 h; procedure, shortened: as §1
Ileum [6] = experiment: Toxicity in guinea pig ileum assessed as effect on acetylcholine-induced smooth muscle spasm at 1.4 ug/mL after 3 mins (reference value: 1.31 +/- 3.66%); type: tissue-based, Cavia porcellus; settings: in vivo
Mus musculus [7] = experiment: Toxicity in mouse assessed as convulsion at 0.05 to 0.2 mg/kg measured for 7 days; type: organism-based; parameters: dose 0.05-0.2 mg/kg; settings: in vivo, 168 h; procedure, shortened: as §1
Mus musculus [8] = experiment: Toxicity in mouse assessed as effect on pentobarbital sodium-induced hypnotic effect measured as recovery of righting reflex at 50 mg/kg pretreated for 30 mins prior to pentobarbital sodium-challenge; type: organism-based; parameters: dose 50 mg/kg; settings: in vivo
Mus musculus [9] = experiment: Toxicity in mouse assessed as irritability at 0.05 to 0.2 mg/kg measured for 7 days; type: organism-based; parameters: dose 0.05-0.2 mg/kg; settings: in vivo, 168 h; procedure, shortened: as §1
Mus musculus [10] = experiment: Toxicity in mouse assessed as effect on pentobarbital sodium-induced hypnotic effect measured as loss of righting reflex latency at 200 mg/kg pretreated for 30 mins prior to pentobarbital sodium-challenge; type: organism-based; parameters: dose 200 mg/kg; settings: in vivo
Mus musculus [11] = experiment: Toxicity in mouse assessed as effect on pentobarbital sodium-induced hypnotic effect measured as loss of righting reflex latency at 50 mg/kg pretreated for 30 mins prior to pentobarbital sodium-challenge; type: organism-based; parameters: dose 50 mg/kg; settings: in vivo
Mus musculus [12] = experiment: Toxicity in mouse assessed as excitement at 0.05 to 0.2 mg/kg measured for 7 days; type: organism-based; parameters: dose 0.05-0.2 mg/kg; settings: in vivo, 168 h; procedure, shortened: as §1
Mus musculus [13] = experiment: Toxicity in mouse assessed as sleep abnormality at 0.05 to 0.2 mg/kg measured for 7 days; type: organism-based; parameters: dose 0.05-0.2 mg/kg; settings: in vivo, 168 h; procedure, shortened: as §1
Ileum [14] = experiment: Toxicity in guinea pig ileum assessed as effect on acetylcholine-induced smooth muscle spasm at 0.6 ug/mL after 3 mins (reference value: 1.31 +/- 3.66%); type: tissue-based, Cavia porcellus; settings: in vivo
Mus musculus [15] = experiment: Toxicity in mouse assessed as change in body activity at 0.05 to 0.2 mg/kg measured for 7 days; type: organism-based; parameters: dose 0.05-0.2 mg/kg; settings: in vivo, 168 h; procedure, shortened: as §1
Ileum [16] = experiment: Toxicity in guinea pig ileum assessed as effect on acetylcholine-induced smooth muscle contraction at 1.4 ug/mL after 3 mins (reference value: 5.17 +/- 0.36 g); type: tissue-based, Cavia porcellus
Mus musculus [17] = experiment: Toxicity in mouse assessed as effect on pentobarbital sodium-induced hypnotic effect measured as recovery of righting reflex at 100 mg/kg pretreated for 30 mins prior to pentobarbital sodium-challenge; type: organism-based; parameters: dose 100 mg/kg; settings: in vivo
Ileum [18] = experiment: Toxicity in guinea pig ileum assessed as effect on acetylcholine-induced smooth muscle contraction at 0.6 ug/mL after 3 mins (reference value: 5.17 +/- 0.36 g); type: tissue-based, Cavia porcellus
Mus musculus [19] = experiment: Toxicity in mouse assessed as muscle tremor at 0.05 to 0.2 mg/kg measured for 7 days; type: organism-based, Muscle tissue; parameters: dose 0.05-0.2 mg/kg; settings: in vivo, 168 h; procedure, shortened: as §1
Ileum [20] = experiment: Toxicity in guinea pig ileum assessed as effect on acetylcholine-induced smooth muscle spasm at 0.1 ug/mL after 3 mins (reference value: 1.31 +/- 3.66%); type: tissue-based, Cavia porcellus; settings: in vivo
Ileum [21] = experiment: Toxicity in guinea pig ileum assessed as effect on acetylcholine-induced smooth muscle contraction at 0.1 ug/mL after 3 mins (reference value: 5.17 +/- 0.36 g); type: tissue-based, Cavia porcellus
Mus musculus [22] = experiment: Toxicity in mouse assessed as effect on pentobarbital sodium-induced hypnotic effect measured as loss of righting reflex latency at 1 mg/kg pretreated for 30 mins prior to pentobarbital sodium-challenge; type: organism-based; parameters: dose 1 mg/kg; settings: in vivo
Procedure, shortened: (§2)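 Mice, 10 per group. Groups: saline, pentobarbital alone, pentobarbital plus desloratadine 1 mg/kg, pentobarbital plus test agent at 0.05 or 0.2 mg/kg. 30 min after dosing, 1% pentobarbital sodium given i.p. at 100 mg/kg (10 mL/kg). Latency to loss of righting reflex and time to its recovery recorded, in min.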

Cavia porcellus [23] = experiment: Antiasthamatic activity in histamine-induced guinea pig asthma model assessed as prolongation of asthmogenic latent period at 1 mg/kg, ig pretreated for 60 mins prior to histamine-challenge (reference value: 127.10 +/- 40.46 seconds); type: functional; settings: route intragastric
Mus musculus [24] = experiment: Toxicity in mouse assessed as effect on pentobarbital sodium-induced hypnotic effect measured as recovery of righting reflex at 1 mg/kg pretreated for 30 mins prior to pentobarbital sodium-challenge; type: organism-based; parameters: dose 1 mg/kg; settings: in vivo; procedure, shortened: as §2
Ileum [25] = experiment: Toxicity in guinea pig ileum assessed as effect on acetylcholine-induced smooth muscle contraction at 2 ug/mL after 3 mins (reference value: 5.17 +/- 0.36 g); type: tissue-based, Cavia porcellus
Ileum [26] = experiment: Toxicity in guinea pig ileum assessed as effect on acetylcholine-induced smooth muscle spasm at 2 ug/mL after 3 mins (reference value: 1.31 +/- 3.66%); type: tissue-based, Cavia porcellus; settings: in vivo
Ileum [27] = experiment: Toxicity in guinea pig ileum assessed as effect on acetylcholine-induced smooth muscle spasm at 0.2 ug/mL after 3 mins (reference value: 1.31 +/- 3.66%); type: tissue-based, Cavia porcellus; settings: in vivo
Ileum [28] = experiment: Toxicity in guinea pig ileum assessed as effect on acetylcholine-induced smooth muscle contraction at 0.2 ug/mL after 3 mins (reference value: 5.17 +/- 0.36 g); type: tissue-based, Cavia porcellus

Sequence of Histamine H1 receptor (Cavia porcellus) (P31389 whole entry): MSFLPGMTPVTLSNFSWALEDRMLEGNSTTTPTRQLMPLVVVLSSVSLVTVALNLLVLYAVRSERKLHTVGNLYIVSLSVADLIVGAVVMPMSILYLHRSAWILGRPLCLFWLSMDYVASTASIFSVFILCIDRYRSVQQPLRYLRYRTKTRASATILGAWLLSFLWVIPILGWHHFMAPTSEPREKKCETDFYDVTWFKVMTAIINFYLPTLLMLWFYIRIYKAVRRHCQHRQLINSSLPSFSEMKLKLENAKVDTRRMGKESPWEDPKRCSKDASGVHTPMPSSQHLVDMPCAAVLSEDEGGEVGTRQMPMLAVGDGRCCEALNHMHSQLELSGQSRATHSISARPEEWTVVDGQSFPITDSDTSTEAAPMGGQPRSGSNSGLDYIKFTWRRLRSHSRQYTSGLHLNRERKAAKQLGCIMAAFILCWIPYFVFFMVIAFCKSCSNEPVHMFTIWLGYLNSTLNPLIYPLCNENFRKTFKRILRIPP

O=C1c2ccccc2C(=O)N1CCCN1CCC(=C2c3ccc(Cl)cc3CCc3cccnc32)CC1
Activity [1]: 2.71 g
Activity [2]: 26.6%
Time (Cavia porcellus [3]): 247.9 s

ClCCCN1CCC(=C2c3ccc(Cl)cc3CCc3cccnc32)CC1
Activity (Mus musculus [4]): Non-toxic
Activity (Mus musculus [5]): Non-toxic
Activity (Ileum [6]): 69.51%
Activity [1]: 1.81 g
Activity (Mus musculus [7]): Non-toxic
Activity [2]: 43%
Time (Mus musculus [8]): 97 min
Activity (Mus musculus [9]): Non-toxic
Time (Mus musculus [10]): 1.58 min
Time (Mus musculus [11]): 1.48 min
Activity (Mus musculus [12]): Non-toxic
Activity (Mus musculus [13]): Non-toxic
Activity (Ileum [14]): 47.21%
Activity (Mus musculus [15]): Non-toxic
Activity (Ileum [16]): 5.68 g
Time (Mus musculus [17]): 120 min
Time (Cavia porcellus [3]): 256.9 s
Activity (Ileum [18]): 8.56 g
Activity (Mus musculus [19]): Non-toxic

CN1[C@@H]2CC[C@H]1CC(OC(=O)[C@H](CO)c1ccccc1)C2 (stereo partly drawn) [ENDO-ATROPINE]
Activity (Ileum [20]): 74.9%
Activity (Ileum [21]): 3.47 g

NCCCN1CCC(=C2c3ccc(Cl)cc3CCc3cccnc32)CC1
Activity [1]: 2.36 g
Activity [2]: 26%
Time (Cavia porcellus [3]): 182.8 s

OC1CCC(N2CCC(=C3c4ccc(Cl)cc4CCc4cccnc43)CC2)CC1 (stereo not given)
Activity [1]: 2.93 g
Activity [2]: 13%
Time (Cavia porcellus [3]): 222 s

Clc1ccc2c(c1)CCc1cccnc1C2=C1CCNCC1 [DESLORATADINE]
Time (Mus musculus [22]): 2.23 min
Time (Cavia porcellus [23]): 278.2 s
Activity [1]: 1.67 g
Activity [2]: 49.1%
Time (Mus musculus [24]): 93 min

Clc1ccc2c(c1)CCc1cccnc1C2=C1CCN(C2CCC(Cl)CC2)CC1 (stereo not given)
Activity (Mus musculus [4]): Non-toxic
Activity (Mus musculus [5]): Non-toxic
Activity (Ileum [6]): 61.39%
Activity [1]: 1.29 g
Activity (Mus musculus [7]): Non-toxic
Activity [2]: 61.1%
Time (Mus musculus [8]): 82 min
Activity (Mus musculus [9]): Non-toxic
Time (Mus musculus [10]): 1.62 min
Time (Mus musculus [11]): 1.61 min
Activity (Ileum [25]): 4.4 g
Activity (Mus musculus [12]): Non-toxic
Activity (Ileum [26]): 70.61%
Activity (Mus musculus [13]): Non-toxic
Activity (Mus musculus [15]): Non-toxic
Activity (Ileum [16]): 5.59 g
Time (Mus musculus [17]): 103 min
Time (Cavia porcellus [3]): 325.2 s
Activity (Mus musculus [19]): Non-toxic

Clc1ccc2c(c1)CCc1cccnc1C2=C1CCN(C2CCCCC2)CC1
Activity [1]: 2.57 g
Activity [2]: 29.4%
Time (Cavia porcellus [3]): 250.3 s

Clc1ccc2c(c1)CCc1cccnc1C2=C1CCN(C2CC=CCC2)CC1 (stereo not given)
Activity [1]: 2.38 g
Activity [2]: 28.3%
Time (Cavia porcellus [3]): 262.7 s

FCCCN1CCC(=C2c3ccc(Cl)cc3CCc3cccnc32)CC1
Activity (Mus musculus [4]): Non-toxic
Activity (Mus musculus [5]): Non-toxic
Activity [1]: 1.74 g
Activity (Mus musculus [7]): Non-toxic
Activity [2]: 48.7%
Time (Mus musculus [8]): 98 min
Activity (Mus musculus [9]): Non-toxic
Time (Mus musculus [10]): 1.45 min
Time (Mus musculus [11]): 1.47 min
Activity (Mus musculus [12]): Non-toxic
Activity (Mus musculus [13]): Non-toxic
Activity (Ileum [27]): 54.35%
Activity (Ileum [14]): 62.47%
Activity (Mus musculus [15]): Non-toxic
Time (Mus musculus [17]): 123 min
Time (Cavia porcellus [3]): 269.4 s
Activity (Ileum [18]): 6.58 g
Activity (Ileum [28]): 9.11 g
Activity (Mus musculus [19]): Non-toxic

CN(C)CCCN1CCC(=C2c3ccc(Cl)cc3CCc3cccnc32)CC1
Activity [1]: 2.66 g
Activity [2]: 30.4%
Time (Cavia porcellus [3]): 212.8 s

CCCN1CCC(=C2c3ccc(Cl)cc3CCc3cccnc32)CC1
Activity (Mus musculus [4]): Non-toxic
Activity (Mus musculus [5]): Non-toxic
Activity [1]: 1.8 g
Activity (Mus musculus [7]): Non-toxic
Activity [2]: 42.5%
Time (Mus musculus [8]): 76 min
Activity (Mus musculus [9]): Non-toxic
Time (Mus musculus [10]): 1.61 min
Time (Mus musculus [11]): 1.47 min
Activity (Mus musculus [12]): Non-toxic
Activity (Mus musculus [13]): Non-toxic
Activity (Ileum [27]): 56.14%
Activity (Ileum [14]): 73.09%
Activity (Mus musculus [15]): Non-toxic
Time (Mus musculus [17]): 99 min
Time (Cavia porcellus [3]): 255.1 s
Activity (Ileum [18]): 4.38 g
Activity (Ileum [28]): 7.51 g
Activity (Mus musculus [19]): Non-toxic

OCCCN1CCC(=C2c3ccc(Cl)cc3CCc3cccnc32)CC1
Activity (Mus musculus [4]): Non-toxic
Activity (Mus musculus [5]): Non-toxic
Activity (Ileum [6]): 58.27%
Activity [1]: 1.73 g
Activity (Mus musculus [7]): Non-toxic
Activity [2]: 45.2%
Time (Mus musculus [8]): 76 min
Activity (Mus musculus [9]): Non-toxic
Time (Mus musculus [10]): 1.46 min
Time (Mus musculus [11]): 1.54 min
Activity (Ileum [25]): 6.04 g
Activity (Mus musculus [12]): Non-toxic
Activity (Ileum [26]): 67.06%
Activity (Mus musculus [13]): Non-toxic
Activity (Mus musculus [15]): Non-toxic
Activity (Ileum [16]): 6.72 g
Time (Mus musculus [17]): 100 min
Time (Cavia porcellus [3]): 221.9 s
Activity (Mus musculus [19]): Non-toxic

— ChEMBL document CHEMBL2396577, “Design, synthesis and biological activity evaluation of desloratadine analogues as H1 receptor antagonists” (Bioorg Med Chem, 2013)
